Compounds with a hit are over-represented: about 1.1% of the library has one in this group of screens.
PglD inh: C. jejuni PglD acetyltransferase inhibitors, primary screen, biochemical, DTNB colorimetric, single point. actives 0.098% (n = 360,000). inhibition, % at 12.5 µM. purified PglD enzyme, DTNB colorimetric CoA detection. UDP-N-acetylbacillosamine N-acetyltransferase PglD (Campylobacter jejuni); in the data active = inhibition above about 16%, passing the limit was not always enough
Cneo AK release: Cryptococcus neoformans cell lysis inducers, primary screen, AK release luminescence, single concentration; C. neoformans lysis, adenylate kinase release luminescence, 4 h; normalised: neutral wells 0, clomiphene wells 100; lysis activity, % at 15 µM; actives 0.2% (n = 360,000); AID 651654, 2012;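 active = mean lysis activity across replicates of at least 80%, whatever share of replicates individually reach that level; inactive = mean lysis activity below 80%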
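Assay system: C. neoformans cells. Amount: yeast cell density of 5 × 10^6 cells/mL. Technique: AK luminescence. Buffer or medium: YPD. Times: static 4 h at 37 °C with compound, 1 h detection. Dosing: single-point compound dose. Read-out: lysis from increased AK signal.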
CAL PDZ FP-1: untagged CAL PDZ binding inhibitors, primary screen, biochemical, fluorescence polarization, HTS | purified CAL PDZ, TMR-peptide fluorescence polarization, 1 h | inhibition, % at 24.9 µM | Golgi-associated PDZ and coiled-coil motif-containing protein (Homo sapiens), Q9HD26 | actives 0.92% (n = 300,000);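 active = mean inhibition of at least 30% with at least half of replicates also reaching 30%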
miR-122 sensor: miR-122 Renilla sensor signal increase in Huh7, primary screen, miR-122 inhibitor project, cell-based, single point, plate reader; Huh7 miR-122 Renilla luciferase sensor, 48 h; neutral wells = 0, positive control = 100; activation (reporter increase), % at 12.5 µM; actives 0.3% (n = 340,000);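 active = mean replicate activation score at least 90 and every replicate individually at or above 90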;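 also: higher luciferase means less miR-122 activity so hits act as miR-122 inhibitors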
CAL PDZ FP-2: CAL PDZ peptide-binding inhibitors, primary screen, biochemical, fluorescence polarization, Cer-tagged CAL PDZ, HTS | purified CAL PDZ, TMR-peptide fluorescence polarization, 1 h | inhibition, % at 20 µM | actives 0.02% (n = 330,000);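 active = highest replicate inhibition of at least 40%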
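Test system: purified CerCALP PDZ construct; Compound dosing: one concentration, 20 µM compound; Also added: TMR-labelled reporter peptide T*-PRC34 bound in PDZ groove; Read-out: inhibition from polarization loss; Controls: unlabelled peptide and DMSO controls; Signal: FP readout, S and P plane fluorescence; Incubation: 1 h at RT.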
PglD inh SP: PglD acetyltransferase inhibitors, confirmation, biochemical, DTNB absorbance, single point, cherry-picked samples; shares compounds with PglD inh; Purified C. jejuni PglD, DTNB absorbance 412 nm; inhibition, % at 20 µM; 320 tested, under 10 active; AID 743156, 2013;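 active = mean inhibition across replicates of at least 20% with every single replicate also at 20% or more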;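 also: initial rate of CoA release by acetyl transfer from AcCoA to the UDP-4-amino sugar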
Hits are given with their value; n = inactive; x = not tested or not shown.

SMILES | PglD inh | Cneo AK release | CAL PDZ FP-1 | miR-122 sensor | CAL PDZ FP-2 | others
N#CCCn1cc(C(=O)NCc2ccccc2)c(-c2ccc3c(c2)OCCO3)n1 | n | n | 47 | n | n
Cc1cccc(N2C(=O)NC(=O)/C(=C\c3ccc(N4CCOCC4)cc3)C2=O)c1 | x | x | 56 | x | n
CN(CC=CCN(C)P(=S)(N1CC1)N1CC1)P(=S)(N1CC1)N1CC1 | x | x | 34 | n | n
O=C(Cc1cccnc1)N1CCCCN2[C@@H](CO)[C@@H](c3ccc(/C=C/c4ccccc4)cc3)[C@@H]2C1 | n | n | x | n | x
N#CCCn1cc(C(=O)NCc2ccccc2)c(-c2ccccc2)n1 | x | x | n | x | n
CSc1nc2ccccc2c(=O)n1-c1cccnc1 | x | x | 79 | x | n
O=P(Nc1ccccc1)(Nc1ccccc1)Oc1ccc(Cl)cc1 | n | n | n | 322 | n
COC(=O)[C@H]1[C@H](CO)[C@H]2Cn3c(ccc(-c4ccc(F)cc4)c3=O)[C@@H]1N2Cc1cccnc1 | n | n | x | x | x
Cc1nc2ccc(Cl)cc2c(=O)n1-c1ccc([N+](=O)[O-])cc1 | n | n | 75 | n | x
COc1cccc(CNCCc2ccc(F)cc2)c1 | n | n | 77 | n | n
CCOC(=O)[C@@H]1[C@@H]2NC(=S)N[C@@]1(C)Oc1ccccc12 | n | n | x | x | x
O=C(CN1CCCCC1)NCC(=O)Nc1ccc(Br)cc1C(=O)c1ccccc1 | n | n | n | n | n
Cc1cc(C)cc(N2C(=O)/C(=C\c3ccc(N4CCN(C)CC4)o3)C(=O)NC2=S)c1 | 76 | n | x | n | x | PglD inh SP=n
Cc1cccc(N2C(=O)NC(=O)/C(=C/c3ccc(N4CCOCC4)cc3)C2=O)c1 | x | x | n | x | n
Cc1ccnc(NC(=O)CCCc2ccc(N(CCCl)CCCl)cc2)n1 | n | n | 51 | n | n
CCCNS(=O)(=O)c1ccc(OCC(=O)N2CCN(Cc3ccc4c(c3)OCO4)CC2)cc1 | 29 | n | n | n | n | PglD inh SP=n
CC(=O)O[C@@H]1CC[C@]2(C)C3CC[C@]4(C)C(=O)[C@H](O)CC4C3[C@@H](OC(C)=O)C[C@H]2C1 (stereo not given in full) | n | n | 78 | n | n
Cc1ccc(C(=O)Nc2ccc(Cl)cc2C(=O)c2ccccc2)cc1 | n | n | x | 114 | n
O=C(CCN1CCOCC1)NCC(=O)Nc1ccc(Br)cc1C(=O)c1ccccc1 | n | n | 36 | n | n
CCCNS(=O)(=O)c1ccc(OCC(=O)N2CCN(Cc3ccc4c(c3)OCO4)CC2)c(C)c1 | x | x | x | x | n
CC=Cc1ccc2n(c1=O)C[C@@H]1[C@@H](CO)[C@H](C(=O)O)[C@H]2N1S(=O)(=O)c1ccccc1F (mixture of isomers) | n | n | x | x | x
CC=Cc1ccc2n(c1=O)C[C@@H]1[C@@H](CO)[C@H](C(=O)OC)[C@H]2N1CC1CCOCC1 (mixture of isomers) | n | n | x | x | x
Cc1ccc(OCC(=O)Nc2ccc(Cl)cc2C(=O)c2ccccc2)cc1 | n | x | n | n | n
COC(=O)C1=C(c2ccc(OC)c(OC)c2)C[C@@H]2CC[C@H]1N2C(=O)N1CCC(C)CC1 | n | n | 41 | n | n
O=C(Cc1ccccn1)N1CCCCN2[C@H](CO)[C@H](c3ccc(C#Cc4ccccc4)cc3)[C@@H]2C1 | n | n | x | n | x
O=C(Cc1cccnc1)N1CCCCN2[C@H](CO)[C@@H](c3ccc(C#CC4CCCC4)cc3)[C@H]2C1 | n | n | x | n | x
O=c1[nH]c(O)c(C=NCCc2ccccc2)c(=O)[nH]1 | x | x | 84 | x | n
COC(=O)C1=C(c2ccc(OC)c(OC)c2)C[C@@H]2CC[C@H]1N2C(=O)N1CCOCC1 | n | n | n | n | n
Cc1nc2ccccc2c(=O)n1-c1ccc([N+](=O)[O-])cc1 | n | n | n | n | x

High-throughput results: PubChem BioAssay, Broad Institute
